# Measurements collected from several papers.
# Each line is one published result; the experiments were not run side by side.
# Target: Ephrin type-A receptor 7 (EPHA7, Homo sapiens, UniProt Q15375)
SMILES,test,conditions,endpoint,result
Nc1ncnc2occ(-c3ccc(NC(=O)Nc4cc(C(F)(F)F)ccc4F)cc3)c12,cell-free assay,20 µM,remaining signal,0%
Cc1c(C(=O)O)cc(-c2ccc(C3CCNCC3)cc2)c2ccc(-c3ccc(C(F)(F)F)cc3)cc12,"cell-free assay, competition with immobilised ligand",1 µM,remaining binding,100%
Cc1ccc(Nc2nccc(N(C)c3ccc4c(C)n(C)nc4c3)n2)cc1S(N)(=O)=O,"enzyme activity, inhibitor",0.3 µM,inhibition,1%
COc1cc(Cl)c(C(=O)N[C@@H](CN[C@H]2CC[C@@H](N)CC2)Cc2ccc(C#N)cc2)cc1-c1ccc(CN[C@H](C)c2ccc(C)cc2)o1,"enzyme activity, inhibitor",1 µM,remaining activity,105%
Cc1cnc(NC2CCOCC2)nc1-n1cnc(C(=O)NC(CN)c2cc(F)cc(Cl)c2)c1 (stereo not drawn),"enzyme activity, inhibitor, radiometric",1 µM,remaining activity,88%
CS(=O)(=O)c1cc(C2(NC(=O)c3cncc4c3cnn4-c3ccc(F)cc3)CC2)ccn1,"cell-free assay, competition with immobilised ligand",1 µM,remaining binding,92%
CC/C(=N\NC(=O)NCc1cccc(O)c1)c1ccc(O)c(C)c1O,"enzyme activity, inhibitor",0.1 µM,inhibition,-0.5%
CC(C)(C)c1nc2c(s1)c1nc(N)ncc1c1ccc(NS(=O)(=O)c3c(F)cccc3F)c(F)c12,"enzyme activity, inhibitor, radiometric",1 µM,remaining activity,96%
CNC(=O)c1cc(Oc2ccc(NC(=O)Nc3ccc(Cl)c(C(F)(F)F)c3)cc2)ccn1,"enzyme activity, inhibitor",10 µM,inhibition,90%
O=C1NC(=O)c2cc(Nc3ccc(F)cc3)c(Nc3ccc(F)cc3)cc21,cell-free assay,0.5 µM,remaining signal,84.6%
Cc1ccc(C(=O)Nc2ccc(CN3CCN(C)CC3)c(C(F)(F)F)c2)cc1C#Cc1cnc2cccnn12,cell-free assay,23.5 nM,remaining signal,81%
CCCCNc1ncc2c(-c3ccc(F)cc3)nn(C[C@H]3CC[C@H](N)CC3)c2n1,"target engagement in cells, inhibitor, chemoproteomics",20 mM,inhibition,43.9%
CO[C@@H](C)c1c(Nc2ccc([C@H](N(C)C(=O)C3CCS(=O)(=O)CC3)C(F)(F)F)cc2)cnc2cc(Cl)nn12,"cell-free assay, competition with immobilised ligand",1 µM,remaining binding,84%
c1ccc(CNc2nc(N3CCOc4ccccc43)nc3c2CCCC3)cc1,"target engagement in cells, inhibitor, chemoproteomics",20 mM,inhibition,12%
CCCOc1ccc(OC)c(F)c1C(=O)c1ccc(C(=O)N[C@@H]2CNC[C@H]2NC(=O)c2ccc3[nH]ncc3c2)cc1,"enzyme activity, inhibitor",10 µM,remaining activity,29%
CC(=O)c1c(NS(C)(=O)=O)c2cc(-c3ccc(Cl)cc3)c(-c3ccc(Cl)cc3Cl)nc2n(C)c1=O,"cell-free assay, competition with immobilised ligand",1 µM,remaining binding,100%
CCN(CC)CCNC(=O)c1c(C)[nH]c(/C=C2\C(=O)Nc3ccc(F)cc32)c1C,"enzyme activity, inhibitor",10 µM,inhibition,78%
Cn1nc(C(=O)NCc2ccc(C(=O)O)cc2)cc1-c1ccc2[nH]ccc2c1,"cell-free assay, competition with immobilised ligand",0.1 µM,remaining binding,82%
O=C(Nc1cnn(-c2csc(C(=O)NC3COC3)c2)c1)Nc1c(F)cccc1Cl,"enzyme activity, inhibitor",5 µM,remaining activity,91.2%
O=C(NS(=O)(=O)c1ccc(NCC2CCOCC2)c([N+](=O)[O-])c1)c1ccc(N2CCN(Cc3ccc(C(F)(F)F)cc3-c3ccc(Cl)cc3)CC2)cc1Oc1cnc2[nH]ccc2c1,"cell-free assay, competition with immobilised ligand",1 µM,remaining binding,88%
Cc1cc(NC(=O)c2cccc3cc(-c4cccc5[nH]nc(N)c45)ccc23)ccc1F,"enzyme activity, inhibitor",0.1 µM,activity vs control,96%
